Holding throughout (type): functional
Assay [1] has as its system Rattus norvegicus. Briefly: Compound was tested for inhibition of cholesterol biosynthesis in rats by oral dosing (po). In a few lines:
(§1)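 Fasted rats, dosed orally or intravenously as the line states; the read-out is inhibition of cholesterol biosynthesis from acetate.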

For assay [2], the system named is Rattus norvegicus. The assay is described as follows: Compound was tested for inhibition of cholesterol biosynthesis in rats by intravenous (iv) dosing. Put shortly:
as §1

The species named for assay [3] is Rattus norvegicus. Briefly: (§2) Esterase susceptibility was determined from the initial rate of aldehyde release upon incubation of the prodrug with homogenized rat small intestinal mucosa relative to compound 9.
Assay [4] has as its system Rattus norvegicus. The assay is described as follows: Compound was tested for inhibition of cholesterol biosynthesis in rats by intravenous (iv) dose of 4 uM/Kg. In a few lines: as §1
Assay [5] concerns Rattus norvegicus. Briefly: Compound was tested for inhibition of cholesterol biosynthesis in rats by oral dose of 28 uM/Kg. As to conditions: at 28 µmol/kg.
Assay [6] is filed under the species Rattus norvegicus. The description is as §2. In a few lines: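 A rat intestinal mucosal esterase preparation was incubated with 200 μM prodrug in 20 mM Tris, pH 7.0, at 37 °C. Timed aliquots were quenched with 0.5 M sodium acetate, pH 3.8. Released aldehyde was measured colorimetrically with methylbenzothiazolinehydrazone/ferric chloride (A625) against an aldehyde standard curve. Initial rate is given as pmol aldehyde/min per esterase unit, normalised to a reference prodrug.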
The source holds these as a separate data set.

For assay [7], the system named is Rattus norvegicus. The assay is described as follows: Compound was tested for inhibition of cholesterol biosynthesis in rats by intravenous (iv) dose of 22 uM/Kg. Put shortly:
as §1

Consider `O=P(O)(O)C(CCCc1cccc(Oc2ccccc2)c1)S(=O)(=O)O` (centres undefined), for which the ED50 (usually the dose at which the effect has come halfway, by size or by number of responders) with Rattus norvegicus [1] was 19.5 µmol/kg; in the assay with Rattus norvegicus [2] it was 0.2 µmol/kg.

On to `CC(C)(C)C(=O)OCOP(=O)(OCOC(=O)C(C)(C)C)C(CCCc1cccc(Oc2ccccc2)c1)S(=O)(=O)[O-].[K+]` (centres undefined), for which the ED50 is 3.5 µmol/kg in the assay with Rattus norvegicus [1] and 1.7 µmol/kg with Rattus norvegicus [2]. Moreover, the Relative esterase susceptibility in the assay listed under Rattus norvegicus [3] stood at 15.

As for `CC(C)=CCC/C(C)=C/CC/C(C)=C/CCCC(P(=O)(OCOC(=O)CC1CCCCC1)OCOC(=O)CC1CCCCC1)S(=O)(=O)[O-].[K+]` (centres undefined), in the assay with Rattus norvegicus [1], the ED50 amounted to 4.1 µmol/kg. For the same compound, in the assay on Rattus norvegicus [4], the Inhibition (usually the relative decrease from the control value, in per cent) is -35%. The Relative esterase susceptibility in the assay listed under Rattus norvegicus [3] came to 0.49.

For `CCC(=O)OC(OP(=O)(OC(OC(=O)CC)C(C)C)C(CCC/C=C(\C)CC/C=C(\C)CCC=C(C)C)S(=O)(=O)[O-])C(C)C.[K+]` (centres undefined), the Inhibition with Rattus norvegicus [5] was -43%. Further, in the assay filed under Rattus norvegicus [3], the Relative esterase susceptibility is listed as 1.1.

In the case of `CCC(=O)OC(C)OP(=O)(OC(C)OC(=O)CC)C(CCCc1cccc(Oc2ccccc2)c1)S(=O)(=O)[O-].[K+]` (centres undefined), in the assay with Rattus norvegicus [1], the 50% effect level (ED50) was put at a dose of 12.6 µmol/kg. Besides, the Relative esterase susceptibility in the assay listed under Rattus norvegicus [3] was 17.

Consider `CC(C)=CCC/C(C)=C/CC/C(C)=C/CCCC(P(=O)(OCOC(=O)C(C)C)OCOC(=O)C(C)C)S(=O)(=O)[O-].[K+]` (centres undefined), for which the ED50 is 18.8 µmol/kg in the assay on Rattus norvegicus [1] and 1.7 µmol/kg with Rattus norvegicus [2]. The Relative esterase susceptibility in the assay listed under Rattus norvegicus [6] was 8.1.

`CCCCCCC(=O)OCOP(=O)(OCOC(=O)CCCCCC)C(CCC/C=C(\C)CC/C=C(\C)CCC=C(C)C)S(=O)(=O)[O-].[K+]` (centres undefined): the ED50 with Rattus norvegicus [1] was 14 µmol/kg; with Rattus norvegicus [2] it was 0.18 µmol/kg. The Relative esterase susceptibility in the assay listed under Rattus norvegicus [3] is reported as 6.5.

Consider `CC(C)C(=O)OC(OP(=O)(OC(OC(=O)C(C)C)C(C)C)C(CCCc1cccc(Oc2ccccc2)c1)S(=O)(=O)[O-])C(C)C.[K+]` (centres undefined), for which, in the assay with Rattus norvegicus [5], the Inhibition is listed as -45%.

Regarding `CCC(=O)OC(OP(=O)(OC(OC(=O)CC)C(C)C)C(CCCc1cccc(Oc2ccccc2)c1)S(=O)(=O)O)C(C)C` (centres undefined), the 50% effect level in the assay on Rattus norvegicus [1] (ED50) was put at a dose of 7.9 µmol/kg.

On to `CC(C)=CCC/C(C)=C/CC/C(C)=C/CCCC(P(=O)(O)O)S(=O)(=O)O` (centres undefined), for which the ED50 in the assay on Rattus norvegicus [1] came to 16.5 µmol/kg; in the assay with Rattus norvegicus [2], 0.25 µmol/kg.

As to `CC(C)=CCC/C(C)=C/CC/C(C)=C/CCCC(P(=O)(OCOC(=O)C(C)(C)C)OCOC(=O)C(C)(C)C)S(=O)(=O)[O-].[K+]` (centres undefined), the ED50 in the assay on Rattus norvegicus [1] turned out to be 3.9 µmol/kg. For the same compound, the Inhibition in the assay with Rattus norvegicus [7] is on record as -40%. For the same compound, in the assay filed under Rattus norvegicus [3], the Relative esterase susceptibility came out at 1.

For the compound `CC(OC(=O)C(C)C)OP(=O)(OC(C)OC(=O)C(C)C)C(CCCc1cccc(Oc2ccccc2)c1)S(=O)(=O)O` (centres undefined), in the assay on Rattus norvegicus [1], the ED50 was found to be 10.1 µmol/kg.

As to `CC(C)=CCC/C(C)=C/CC/C(C)=C/CCCC(P(=O)(OC(C)OC(=O)c1ccccc1)OC(C)OC(=O)c1ccccc1)S(=O)(=O)[O-].[K+]` (centres undefined), in the assay with Rattus norvegicus [5], the Inhibition is recorded as -33%. For the same compound, the Relative esterase susceptibility in the assay filed under Rattus norvegicus [3] is recorded as 0.21.

Turning to `CC(OC(=O)C(C)(C)C)OP(=O)(OC(C)OC(=O)C(C)(C)C)C(CCCc1cccc(Oc2ccccc2)c1)S(=O)(=O)[O-].[K+]` (centres undefined), the ED50 with Rattus norvegicus [1] amounted to 12.8 µmol/kg. The Relative esterase susceptibility in the assay listed under Rattus norvegicus [3] is listed as 0.45.

`CCC(=O)OC(CC)OP(=O)(OC(CC)OC(=O)CC)C(CCCc1cccc(Oc2ccccc2)c1)S(=O)(=O)O` (centres undefined): the 50% effect level in the assay on Rattus norvegicus [1] (ED50) was put at a dose of 10.9 µmol/kg.

`CCC(=O)OC(C)OP(=O)(OC(C)OC(=O)CC)C(CCC/C=C(\C)CC/C=C(\C)CCC=C(C)C)S(=O)(=O)[O-].[K+]` (centres undefined): the figures for the ED50 with Rattus norvegicus [1] and in the assay with Rattus norvegicus [2] were 11.6 µmol/kg and 7 µmol/kg, respectively. In the assay filed under Rattus norvegicus [3], the Relative esterase susceptibility was found to be 1.7.

As to `CC(C)=CCC/C(C)=C/CC/C(C)=C/CCCC(P(=O)(OCOC(=O)c1ccccc1)OCOC(=O)c1ccccc1)S(=O)(=O)[O-].[K+]` (centres undefined), the ED50 in the assay with Rattus norvegicus [1] was 15 µmol/kg; in the assay on Rattus norvegicus [2], 1.5 µmol/kg. Further, the Relative esterase susceptibility in the assay listed under Rattus norvegicus [3] is on record as 1.5.

With `CC(C)=CCC/C(C)=C/CC/C(C)=C/CCCC(P(=O)(OC(C)OC(=O)C(C)(C)C)OC(C)OC(=O)C(C)(C)C)S(=O)(=O)[O-].[K+]` (centres undefined), the Inhibition in the assay with Rattus norvegicus [5] is on record as -35%. Moreover, the Relative esterase susceptibility in the assay listed under Rattus norvegicus [3] is reported as 0.2.

The values are drawn from ChEMBL document CHEMBL1129471, “Orally active squalene synthase inhibitors: bis((acyloxy)alkyl) prodrugs of the alpha-phosphonosulfonic acid moiety” (J Med Chem, 1996).
